UBC9 SUMO inh – blocks human SUMOylation mediated by UBC9; HTRF SUMOylation assay, SAE1/SAE2 + UBC9, in vitro; P63279; hit rate 0.36% among 290,000; inhibition, % at 35 µM; in the data active = inhibition above about 50%, passing the limit was not always enough
ALR inh – blocks human ALR sulfhydryl oxidase activity; purified ALR, DTT oxidation, H2O2 HRP-luminol luminescence; inhibition, % (no concentration beside the values); hit rate 3.8% among 290,000; AID 485317;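 active = mean replicate inhibition above about 79%, with every replicate also reaching it, limit read from the data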
Rin1-Abl PPI inh – human Rin1-Abl interaction inhibition. P00519+Q13671. TR-FRET Rin1/Abl binding, biochemical. inhibition, % at 7.35 µM. hit rate 0.4% among 360,000; in the data active = inhibition above about 5%, passing the limit was not always enough
Target sequence (P00519 whole entry, looked up): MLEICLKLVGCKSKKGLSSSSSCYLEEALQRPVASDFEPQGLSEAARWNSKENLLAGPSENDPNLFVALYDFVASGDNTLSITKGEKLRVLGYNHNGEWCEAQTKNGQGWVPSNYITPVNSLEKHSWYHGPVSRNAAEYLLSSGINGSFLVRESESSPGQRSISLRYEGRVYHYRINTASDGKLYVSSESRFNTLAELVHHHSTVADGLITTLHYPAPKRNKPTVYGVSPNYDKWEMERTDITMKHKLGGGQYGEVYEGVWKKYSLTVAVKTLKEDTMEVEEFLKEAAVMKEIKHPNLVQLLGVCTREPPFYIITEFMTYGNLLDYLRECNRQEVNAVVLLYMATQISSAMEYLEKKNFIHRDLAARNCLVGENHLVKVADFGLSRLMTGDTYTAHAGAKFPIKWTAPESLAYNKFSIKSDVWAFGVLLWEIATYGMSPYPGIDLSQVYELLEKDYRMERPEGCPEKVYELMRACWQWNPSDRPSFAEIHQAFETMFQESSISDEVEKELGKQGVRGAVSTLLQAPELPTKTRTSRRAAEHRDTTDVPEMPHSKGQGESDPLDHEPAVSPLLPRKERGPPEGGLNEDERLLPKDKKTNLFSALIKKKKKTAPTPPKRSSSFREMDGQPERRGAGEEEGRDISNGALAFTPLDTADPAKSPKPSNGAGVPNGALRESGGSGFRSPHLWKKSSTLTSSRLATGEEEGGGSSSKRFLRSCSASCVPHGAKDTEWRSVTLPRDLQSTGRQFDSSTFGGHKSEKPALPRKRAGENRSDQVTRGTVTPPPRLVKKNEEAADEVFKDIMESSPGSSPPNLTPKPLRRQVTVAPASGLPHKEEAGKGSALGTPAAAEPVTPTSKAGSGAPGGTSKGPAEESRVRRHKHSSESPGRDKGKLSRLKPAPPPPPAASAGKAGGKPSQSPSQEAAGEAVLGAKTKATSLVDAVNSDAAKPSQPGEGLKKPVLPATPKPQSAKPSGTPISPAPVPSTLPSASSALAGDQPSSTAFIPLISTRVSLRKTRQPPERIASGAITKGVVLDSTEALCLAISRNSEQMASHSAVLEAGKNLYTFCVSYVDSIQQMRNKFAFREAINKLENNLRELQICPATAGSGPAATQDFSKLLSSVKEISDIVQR
Target sequence (Q13671 whole entry, looked up): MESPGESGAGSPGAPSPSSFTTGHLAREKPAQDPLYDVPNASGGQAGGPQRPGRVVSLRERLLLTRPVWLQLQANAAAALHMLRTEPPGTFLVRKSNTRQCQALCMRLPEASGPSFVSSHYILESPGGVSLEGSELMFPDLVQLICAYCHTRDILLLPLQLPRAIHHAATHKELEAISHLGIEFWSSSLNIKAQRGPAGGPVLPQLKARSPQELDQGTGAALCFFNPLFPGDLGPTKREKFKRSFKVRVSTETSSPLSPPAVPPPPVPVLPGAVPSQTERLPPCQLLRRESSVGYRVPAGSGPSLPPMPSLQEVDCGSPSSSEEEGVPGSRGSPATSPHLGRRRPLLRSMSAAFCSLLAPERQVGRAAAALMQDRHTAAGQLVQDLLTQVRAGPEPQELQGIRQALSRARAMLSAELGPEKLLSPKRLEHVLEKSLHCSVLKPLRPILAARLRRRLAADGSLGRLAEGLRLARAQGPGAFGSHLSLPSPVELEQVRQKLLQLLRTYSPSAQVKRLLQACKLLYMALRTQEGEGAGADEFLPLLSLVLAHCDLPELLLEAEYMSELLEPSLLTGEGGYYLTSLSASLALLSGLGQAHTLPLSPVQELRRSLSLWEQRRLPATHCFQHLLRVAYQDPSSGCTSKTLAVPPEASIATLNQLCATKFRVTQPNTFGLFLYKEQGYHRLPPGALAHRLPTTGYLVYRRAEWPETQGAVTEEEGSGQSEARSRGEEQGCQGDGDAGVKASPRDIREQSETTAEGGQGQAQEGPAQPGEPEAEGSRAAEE
PREPL inh – inhibitors of human prolyl oligopeptidase-like enzyme PREPL; recombinant PREPL, fluorescence polarization activity-based probe; inhibition, % at 5.96 µM; hit rate 0.68% among 320,000; AID 2751; in the data active = inhibition above about 43%;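 note: 0% = enzyme with DMSO and 100% = wells lacking enzyme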
RBBP9 inhibitor – inhibitors of human serine hydrolase RBBP9; O75884; recombinant RBBP9, FP-Rh probe fluorescence polarization; inhibition, % at 7.94 µM; hit rate 0.2% among 220,000; AID 1515;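 active = inhibition above the campaign mean of all tested compounds plus 3 SD, cut at about 14% in these data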;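 note: plate controls were DMSO wells with RBBP9 for no effect and wells lacking RBBP9 protein for full effect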
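System: RBBP9 protein / Buffer or medium: Tris/NaCl buffer pH 8.0 with 0.1% Pluronic / Probe or stimulus: Serine-hydrolase probe FP-Rh, 375 nM pre-mixing / Dosing: 7.94 µM single dose, 0.794% DMSO / Times: enzyme-compound preincubation 30 min, then probe labeling 45 min, 25 °C / Technique: fluorescence polarization (mP), excitation 525 nm, emission 598 nm / Replication: singlicate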
UBC13 polyUb – inhibitors of human UBC13 polyubiquitin chain formation. P61088. TR-FRET. inhibition, % at 20 µM. hit rate 0.47% among 330,000; in the data active = inhibition above about 45%, passing the limit was not always enough
Numbers without * were called inactive; i = inactive; x = no result shown. Most compounds without a hit are left out; they make up all but 4.3% or so of the library.

SMILES	UBC9 SUMO inh	ALR inh	Rin1-Abl PPI inh	PREPL inh	RBBP9 inhibitor	UBC13 polyUb
O=C(O)/C=C\C(=O)Nc1ccccc1N1CCN(c2ccccc2)CC1	8	98*	-2	8	x	4
COc1ccc(NC2CCCN(C(=O)CSc3ccccn3)C2)cc1OC (stereo unspecified)	4	99*	-1	8	x	-12
CCOC(=O)CSCC(=O)Nc1cc(C)ccc1C	18	98*	-2	10	-10	6
Cc1cc(/C=C(\C#N)C(=O)N2CCOCC2)c(C)n1C1CCCC1	18	7	-4	-5	3	2
O=C(O)c1cc(-c2ccc(/C=c3\sc4nc5ccc(Br)cc5n4c3=O)o2)ccc1Cl	24	93*	x	3	x	x
COc1ccc(NC(=O)CC2Nc3cc(C)c(C)cc3NC2=O)c([N+](=O)[O-])c1 (stereo unspecified)	12	-6	0	14	-5	-53
Nc1ccc2c(=O)[nH][nH]c(=O)c2c1	x	x	-2	x	x	x
COc1ccc(-n2c(CNC(=O)c3ccc(S(=O)(=O)N4CCCC4)cc3)n[nH]c2=S)cc1	36	91*	-2	-1	0	-2
NNC(=S)Nc1cccc(-c2n[nH]c(=S)o2)c1	14	98*	-1	18	-10	-5
CCCN(N=Nc1cccc([N+](=O)[O-])c1)c1cccc([N+](=O)[O-])c1	6	-5	1	9	4	-7
O=C(O)CCc1ccc(-c2ccccc2)n1-c1ccc(C(=O)O)cc1	-2	1	-1	2	x	7
Cc1csc(NC(=O)CSc2ncc(-c3ccccc3)[nH]2)n1	-11	59	-1	-2	0	-13
O=C(Cc1cccs1)N/N=C/C=C/c1ccco1	35	-3	4	7	7	9
Cc1ccc(C(=O)/C=C/C(=O)O)cc1	-16	98*	5	-2	-11	-13
COc1cccc(/C=C2/SC(=O)N(CC(=O)N3CCc4ccccc4C3)C2=O)c1OCC(=O)O	23	98*	-1	8	-7	-1
CC1CCC2C(=O)N(c3ccccc3OC(=O)c3ccccc3F)C(=O)C2C1 (stereo unspecified)	1	-4	0	1	-12	-3
N#Cc1c(N(CCO)CCO)nc(N)c2c(N)nc3c(c12)CC(=O)N3CC1CCCO1 (stereo unspecified)	101*	0	-4	14	-1	-14
CCCC(=O)Nc1nc2ccc(S(N)(=O)=O)cc2s1	12	99*	-2	-10	-2	1
Cc1cc(=O)[nH]c(N/N=C/c2ccc(N(C)C)cc2)n1	7	99*	-7	5	0	-8
O=C(NN=Cc1ccc(O)cc1)c1ccccc1NS(=O)(=O)c1cccs1	x	99*	2	22	x	-17
CCOc1cccc(/C=N/NC(=O)c2cc(C3CC3)[nH]n2)c1O	11	98*	-8	9	x	-16
CN(Cc1ccc(Cl)cc1)C(C(=O)NC1CCCCC1)c1ccnc2ccccc12 (stereo unspecified)	x	x	4	x	x	x
COc1cc(/C=C2/C(=O)NN(c3ccc(Cl)cc3)C2=O)cc(Br)c1O	-9	98*	-3	0	x	-247
O=C(CSc1nncc2ccccc12)Nc1ccccc1	3	99*	0	4	x	12
O=S(=O)(Nc1ccc(N2CCOCC2)cc1)c1ccc(Cl)s1	9	98*	3	5	4	-7
SMILES	UBC9 SUMO inh	ALR inh	Rin1-Abl PPI inh	PREPL inh	RBBP9 inhibitor	UBC13 polyUb
O=C(COc1ccc(Cl)cc1Cl)OCC(=O)N1CCCc2ccccc21	-18	-1	0	-17	-4	6
COc1cc(O)ccc1C(=O)CCc1ccc(O)cc1	5	99*	3	-2	x	2
COc1ccccc1N1CCN(/N=C(\C)c2ccc(O)cc2)CC1	-3	99*	1	1	x	1
Cc1ccc(C(=O)CSc2nn3c(=O)c(C(C)(C)C)nnc3s2)cc1	-8	98*	3	14	-5	0
COc1ccc(Cl)cc1S(=O)(=O)Nc1ncn[nH]1	-1	-9	0	0	x	0
S=c1[nH]nc(-c2ccccn2)n1/N=C/c1cccc2ccccc12	8	96*	3	-7	-1	-20
O=[N+]([O-])/C(C(Cl)=C(Cl)Cl)=C(\Nc1ccc(F)cc1)n1cncn1	13	96*	x	-5	-3	8
O=C(CSc1ncnc2ccccc12)NCc1ccco1	12	99*	0	10	1	0
C=CCSc1nc2sc3c(c2c(=O)n1-c1ccc(C)cc1)CCN(C)C3	13	-3	-1	x	x	10
CCCOc1ccc(CSC(=N)N)cc1C(=O)OC	1	99*	3	9	-1	12
Cc1ccccc1NCc1ccc([N+](=O)[O-])s1	7	x	2	11	x	4
N#CN(Cc1ccccc1)Cc1ccccc1	11	x	-4	2	-10	3
CC(C)(C)[C@H]1COC(=O)[C@H](NC(=O)OCC2c3ccccc3-c3ccccc32)C/C=C\C[C@@H](CC(=O)N[C@H](CO)Cc2ccccc2)C(=O)N1	x	-3	3	26	x	-14
CCOCCCNCC(=O)Nc1ccccc1N1CCOCC1	-3	97*	1	8	-6	3
N#Cc1cc2ccncc2c2ccccc12	x	x	-4	x	x	x
CCOC(=O)Nc1cccc(C(=O)O)c1	-4	-10	-5	0	-3	8
Cc1ccc(C(C)C)c(OCC#CCN2CCOCC2)c1	6	6	-4	4	x	6
COc1ccccc1-c1ccc2c(c1)O[C@@H](CN(C)C(=O)c1ccncc1)[C@H](C)CN([C@@H](C)CO)S2(=O)=O	x	x	3	x	x	x
O=C(N/N=C/c1ccc(OC2CSC2)cc1)c1ccccc1	44	-25	-4	-11	-2	-2
CC(C)CC1C(=O)N(Cc2cn(Cc3ccco3)nn2)CCS(=O)(=O)N1Cc1ccc(-c2ccc(Cl)cc2)cc1 (stereo unspecified)	x	x	3	x	x	x
Nc1nc(-c2ccc3c(c2)CCO3)cs1	20	97*	0	2	-6	0
NC(=O)C1CCN(c2nc(-c3ccc4c(c3)OCCO4)cs2)CC1	x	98*	x	11	x	12
NS(=O)(=O)c1ccc(CCNC(=O)c2ccc([N+](=O)[O-])s2)cc1	-4	-32	-4	16	x	-14
Oc1ccc(N=Nc2ccc3c(c2)OCCO3)c2ncccc12	-44	x	9.2*	4	-1	-141

Source: PubChem
